Test results published in ChEMBL document CHEMBL3865799, “Synthesis of a series of novel dihydroartemisinin monomers and dimers containing chalcone as a linker and their anticancer activity” (Eur J Med Chem, 2016).

Legend:
[1] = Cytotoxicity against human PC3 cells assessed as cell growth inhibition at 0.5 uM after 48 hrs by MTT assay; type: functional; conditions: PC-3, 48 h, read-out: GI
Procedure, shortened: (§1)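 Adherent lines at 70–75% confluence, grown at 37 °C in 5% CO2 with 10% FCS. Exposed 48 h to compound in DMSO (vehicle <0.2% v/v). MTT dye added 3 h before termination; formazan dissolved in DMSO, OD 570 nm with 620 nm reference. Growth inhibition expressed as % of untreated; IC50 taken from the dose series.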

[2] = Cytotoxicity against human HL60 cells assessed as cell growth inhibition at 50 uM after 48 hrs by MTT assay; type: functional; conditions: HL-60, 48 h, read-out: GI
Procedure, shortened: (§2)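 HL-60 suspension cells, 1.5 × 10^4 per well, grown at 37 °C in 5% CO2 with 10% FCS. Treated 48 h with compound in DMSO (vehicle <0.2% v/v). MTT added 3 h before the end. Formazan dissolved in DMSO and read at 570 nm (reference 620 nm). % growth inhibition computed against untreated cells; IC50 taken from the concentration series.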

[3] = Cytotoxicity against human HL60 cells assessed as cell growth inhibition at 30 uM after 48 hrs by MTT assay; type: functional; conditions: HL-60, 48 h, read-out: GI; procedure, shortened: as §2
[4] = Cytotoxicity against human MIAPaCa2 cells assessed as cell growth inhibition at 30 uM after 48 hrs by MTT assay; type: functional; conditions: MIA PaCa-2, 48 h, read-out: GI; procedure, shortened: as §1
[5] = Cytotoxicity against human MIAPaCa2 cells assessed as cell growth inhibition at 50 uM after 48 hrs by MTT assay; type: functional; conditions: MIA PaCa-2, 48 h, read-out: GI; procedure, shortened: as §1
[6] = Cytotoxicity against human PC3 cells assessed as cell growth inhibition at 30 uM after 48 hrs by MTT assay; type: functional; conditions: PC-3, 48 h, read-out: GI; procedure, shortened: as §1
[7] = Cytotoxicity against human PC3 cells assessed as cell growth inhibition at 50 uM after 48 hrs by MTT assay; type: functional; conditions: PC-3, 48 h, read-out: GI; procedure, shortened: as §1
[8] = Cytotoxicity against human HepG2 cells assessed as cell growth inhibition at 30 uM after 48 hrs by MTT assay; type: functional; conditions: HepG2, 48 h, read-out: GI; procedure, shortened: as §1
[9] = Cytotoxicity against human HepG2 cells assessed as cell growth inhibition at 50 uM after 48 hrs by MTT assay; type: functional; conditions: HepG2, 48 h, read-out: GI; procedure, shortened: as §1
[10] = Cytotoxicity against human LS180 cells assessed as cell growth inhibition at 30 uM after 48 hrs by MTT assay; type: functional; conditions: LS180, 48 h, read-out: GI; procedure, shortened: as §1
[11] = Cytotoxicity against human LS180 cells assessed as cell growth inhibition at 50 uM after 48 hrs by MTT assay; type: functional; conditions: LS180, 48 h, read-out: GI; procedure, shortened: as §1
[12] = Cytotoxicity against human HL60 cells assessed as cell growth inhibition at 0.5 uM after 48 hrs by MTT assay; type: functional; conditions: HL-60, 48 h, read-out: GI; procedure, shortened: as §2
[13] = Cytotoxicity against human HL60 cells assessed as cell growth inhibition at 1 uM after 48 hrs by MTT assay; type: functional; conditions: HL-60, 48 h, read-out: GI; procedure, shortened: as §2
[14] = Cytotoxicity against human HL60 cells assessed as cell growth inhibition at 10 uM after 48 hrs by MTT assay; type: functional; conditions: HL-60, 48 h, read-out: GI; procedure, shortened: as §2
[15] = Cytotoxicity against human HL60 cells assessed as cell growth inhibition after 48 hrs by MTT assay; type: functional, cell-based; conditions: HL-60, 48 h; procedure, shortened: as §2
[16] = test system: Vero; assay: Selectivity index, ratio of IC50 for African green monkey Vero cells to IC50 for human HL60 cells; type: functional
Procedure, shortened: (§3)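 Suspension cells were seeded at 1.5 × 10^4 per well and adherent lines at 70–75% confluence, then exposed to a range of concentrations. MTT was added 3 h before the end, formazan dissolved in DMSO, and OD read at 570 nm (reference 620 nm). Growth inhibition was taken relative to untreated cells. IC50 came from the MTT data; SI = IC50 in Vero cells / IC50 in the tumour line.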

[17] = Cytotoxicity against human MIAPaCa2 cells assessed as cell growth inhibition at 0.5 uM after 48 hrs by MTT assay; type: functional; conditions: MIA PaCa-2, 48 h, read-out: GI; procedure, shortened: as §1
[18] = Cytotoxicity against human MIAPaCa2 cells assessed as cell growth inhibition at 1 uM after 48 hrs by MTT assay; type: functional; conditions: MIA PaCa-2, 48 h, read-out: GI; procedure, shortened: as §1
[19] = Cytotoxicity against human MIAPaCa2 cells assessed as cell growth inhibition at 10 uM after 48 hrs by MTT assay; type: functional; conditions: MIA PaCa-2, 48 h, read-out: GI; procedure, shortened: as §1
[20] = Cytotoxicity against human MIAPaCa2 cells assessed as cell growth inhibition after 48 hrs by MTT assay; type: functional, cell-based; conditions: MIA PaCa-2, 48 h; procedure, shortened: as §1
[21] = test system: Vero; assay: Selectivity index, ratio of IC50 for African green monkey Vero cells to IC50 for human MIAPaCa2 cells; type: functional; procedure, shortened: as §3
[22] = Cytotoxicity against human PC3 cells assessed as cell growth inhibition at 1 uM after 48 hrs by MTT assay; type: functional; conditions: PC-3, 48 h, read-out: GI; procedure, shortened: as §1
[23] = Cytotoxicity against human PC3 cells assessed as cell growth inhibition at 10 uM after 48 hrs by MTT assay; type: functional; conditions: PC-3, 48 h, read-out: GI; procedure, shortened: as §1
[24] = Cytotoxicity against human PC3 cells assessed as cell growth inhibition after 48 hrs by MTT assay; type: functional, cell-based; conditions: PC-3, 48 h
Procedure, shortened: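 Exposed 48 h to compound in DMSO (vehicle <0.2% v/v). MTT dye added 3 h before termination; formazan dissolved in DMSO, OD 570 nm with 620 nm reference. Growth inhibition expressed as % of untreated; IC50 taken from the dose series.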

[25] = test system: Vero; assay: Selectivity index, ratio of IC50 for African green monkey Vero cells to IC50 for human PC3 cells; type: functional; procedure, shortened: as §3
[26] = Cytotoxicity against human HepG2 cells assessed as cell growth inhibition at 0.5 uM after 48 hrs by MTT assay; type: functional; conditions: HepG2, 48 h, read-out: GI; procedure, shortened: as §1
[27] = Cytotoxicity against human HepG2 cells assessed as cell growth inhibition at 1 uM after 48 hrs by MTT assay; type: functional; conditions: HepG2, 48 h, read-out: GI; procedure, shortened: as §1
[28] = Cytotoxicity against human HepG2 cells assessed as cell growth inhibition at 10 uM after 48 hrs by MTT assay; type: functional; conditions: HepG2, 48 h, read-out: GI; procedure, shortened: as §1
[29] = Cytotoxicity against human HepG2 cells assessed as cell growth inhibition after 48 hrs by MTT assay; type: functional, cell-based; conditions: HepG2, 48 h; procedure, shortened: as §1
[30] = test system: HepG2; assay: Selectivity index, ratio of IC50 for African green monkey Vero cells to IC50 for human HepG2 cells; type: functional; procedure, shortened: as §3
[31] = Cytotoxicity against human LS180 cells assessed as cell growth inhibition at 0.5 uM after 48 hrs by MTT assay; type: functional; conditions: LS180, 48 h, read-out: GI; procedure, shortened: as §1
[32] = Cytotoxicity against human LS180 cells assessed as cell growth inhibition at 1 uM after 48 hrs by MTT assay; type: functional; conditions: LS180, 48 h, read-out: GI; procedure, shortened: as §1
[33] = Cytotoxicity against human LS180 cells assessed as cell growth inhibition at 10 uM after 48 hrs by MTT assay; type: functional; conditions: LS180, 48 h, read-out: GI; procedure, shortened: as §1
[34] = Cytotoxicity against human LS180 cells assessed as cell growth inhibition after 48 hrs by MTT assay; type: functional, cell-based; conditions: LS180, 48 h; procedure, shortened: as §1
[35] = Selectivity index, ratio of IC50 for African green monkey Vero cells to IC50 for human LS180 cells; type: functional; procedure, shortened: as §3
[36] = Lipophilicity, log P of the compound; type: physicochemical; conditions: octanol/water
[37] = Aqueous solubility of the compound at pH 7; type: physicochemical

## C[C@H]1[C@@H](OCCOc2ccc(/C=C/C(=O)c3ccco3)cc2)O[C@@H]2O[C@@]3(C)CC[C@H]4[C@H](C)CC[C@@H]1[C@@]24OO3
[1]
  inhibition of growth at 0.5 µM: 15.1%
[2]
  inhibition of growth at 50 µM: 91.7%
[3]
  inhibition of growth at 30 µM: 89.1%
[4]
  inhibition of growth at 30 µM: 39.8 to 67.3%
[5]
  inhibition of growth at 50 µM: 77.5%
[6]
  inhibition of growth at 30 µM: 55.1 to 58.1%
[7]
  inhibition of growth at 50 µM: 69.4%
[8]
  inhibition of growth at 30 µM: 25.2 to 67.3%
[9]
  inhibition of growth at 50 µM: 26.9 to 42.6%
[10]
  inhibition of growth at 30 µM: 26.9%
[11]
  inhibition of growth at 50 µM: 28.3%
[12]
  inhibition of growth at 0.5 µM: 38%
[13]
  inhibition of growth at 1 µM: 57.5%
[14]
  inhibition of growth at 10 µM: 87.4%
[15]
  IC50: 0.7 µM
[16]
  Ratio IC50: 90
[17]
  inhibition of growth at 0.5 µM: 18.4%
[18]
  inhibition of growth at 1 µM: 19.1%
[19]
  inhibition of growth at 10 µM: 26.2%
[20]
  IC50: > 50 µM
[21]
  Ratio IC50: 59
[22]
  inhibition of growth at 1 µM: 15.8%
[23]
  inhibition of growth at 10 µM: 43.4%
[24]
  IC50: 24 µM
[25]
  Ratio IC50: 94
[26]
  inhibition of growth at 0.5 µM: 1%
[27]
  inhibition of growth at 1 µM: 14.7%
[28]
  inhibition of growth at 10 µM: 24.8%
[29]
  IC50: 22 µM
[30]
  Ratio IC50: 68
[31]
  inhibition of growth at 0.5 µM: 20%
[32]
  inhibition of growth at 1 µM: 25.7%
[33]
  inhibition of growth at 10 µM: 26.9%
[34]
  IC50: > 50 µM
[35]
  Ratio IC50: >200
[36]
  logP: 5.34 to 7.45
[37]
  solubility: < 10 µg/mL

## Cc1cc(C(=O)/C=C/c2ccc(OCCO[C@H]3O[C@@H]4O[C@@]5(C)CC[C@H]6[C@H](C)CC[C@@H]([C@H]3C)[C@@]46OO5)cc2)ccc1OCCO[C@H]1O[C@@H]2O[C@@]3(C)CC[C@H]4[C@H](C)CC[C@@H]([C@H]1C)[C@@]24OO3
[2]
  inhibition of growth at 50 µM: 70.4%
[3]
  inhibition of growth at 30 µM: 68.9%
[4]
  inhibition of growth at 30 µM: 44.3%
[5]
  inhibition of growth at 50 µM: 49.2%
[6]
  inhibition of growth at 30 µM: 6.4%
[7]
  inhibition of growth at 50 µM: 23.5%
[8]
  inhibition of growth at 30 µM: 13.6%
[9]
  inhibition of growth at 50 µM: 20.7%
[10]
  inhibition of growth at 30 µM: 7.1%
[11]
  inhibition of growth at 50 µM: 23.5%
[36]
  logP: 5.34 to 7.45
[37]
  solubility: < 10 µg/mL
